In PubChem BioAssay AID624022 (Broad Institute, 2012) one finds IC50 data, which are given here for 1 compound.

In this experiment the target is Scavenger receptor class B member 1 (Mus musculus) (UniProt Q61009). Nature of the experiment: inhibitors of SR-BI-mediated HDL cholesteryl ester uptake, dose response, orthogonal assay for SR-BI HDL uptake inhibitor project, cell-based, wild-type CHO mSR-BI, scintillation, powder samples (AID 624022). The conditions noted are these: CHO mSR-BI cells, [3H]CE-HDL uptake. An outline of the steps: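 Test system: LDL receptor-deficient CHO cells overexpressing mouse SR-BI; signal: scintillation counting; probe or stimulus: [3H]cholesteryl ester-HDL; timing: 1 h compound pretreatment, then 2 h uptake, 37 °C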
Scavenger receptor class B member 1 (Mus musculus), sequence (Q61009 whole entry, looked up): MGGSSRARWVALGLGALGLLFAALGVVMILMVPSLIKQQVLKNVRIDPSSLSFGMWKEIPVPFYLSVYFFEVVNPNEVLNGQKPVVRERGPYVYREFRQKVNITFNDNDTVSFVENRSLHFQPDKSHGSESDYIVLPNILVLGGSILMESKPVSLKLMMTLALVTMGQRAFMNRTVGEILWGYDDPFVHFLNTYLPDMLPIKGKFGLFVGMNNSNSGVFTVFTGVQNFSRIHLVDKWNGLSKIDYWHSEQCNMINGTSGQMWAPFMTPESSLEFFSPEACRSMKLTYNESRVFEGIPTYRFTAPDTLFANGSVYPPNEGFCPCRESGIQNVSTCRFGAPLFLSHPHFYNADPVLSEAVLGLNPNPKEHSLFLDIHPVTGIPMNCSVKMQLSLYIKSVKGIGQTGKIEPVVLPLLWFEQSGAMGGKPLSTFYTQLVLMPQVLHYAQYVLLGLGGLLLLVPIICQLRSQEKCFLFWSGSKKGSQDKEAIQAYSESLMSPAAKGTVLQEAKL

For orientation: IC50 means the concentration needed to halve the response being measured. As for `CC(C)NC(=O)Nc1ccc2c(c1)C(=O)N([C@H](C)CO)C[C@@H](C)[C@H](CN(C)S(=O)(=O)c1ccc(Cl)cc1)O2`, the half-maximal inhibitory concentration (IC50) is 500 nM.
